Test results as given in ChEMBL document CHEMBL1255304, “In vitro phenotypic susceptibility of human immunodeficiency virus type 2 clinical isolates to protease inhibitors” (Antimicrob Agents Chemother, 2008).

Tests used:
[1] = system: Human immunodeficiency virus 2; experiment: Antiviral activity against HIV 2 subtype B clinical isolate expressing 14Y-19P-61N-64V-71I-90M-95I protease gene sequence from HIV2 infected patient plasma and PBMC obtained at T2 during compound treatment measured after 3 months; type: functional, organism-based; settings: Human immunodeficiency virus 2, subtype B\r\n
Outline: (§1)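 Virus isolated by PBMC coculture from patient samples taken before (T0) or during (T1, T2) protease inhibitor exposure, with protease genes sequenced from plasma and PBMC isolates. Susceptibility was tested in the ANRS PBMC assay, and the 50% inhibitory concentration (IC50) was reported.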

[2] = system: Human immunodeficiency virus 2; experiment: Antiviral activity against HIV 2 subtype A clinical isolate expressing 5L/F-14Y/H-17G/D-43T-54I/M-62V/A-70R/K-71I protease gene sequence from HIV2 infected patient plasma and PBMC obtained at T1 during compound treatment measured after 13 months; type: functional, organism-based; settings: Human immunodeficiency virus 2, subtype A; outline: as §1
[3] = system: Human immunodeficiency virus 2; experiment: Antiviral activity against HIV 2 subtype A clinical isolate expressing 10I-40D-43I-70K-82F-84V-85L-89V-90M-91T/L-98N/K protease gene sequence from HIV2 infected patient plasma and PBMC obtained at T1 during compound treatment measured after 13 months; type: functional, organism-based; settings: Human immunodeficiency virus 2, subtype A; outline: as §1
[4] = system: Human immunodeficiency virus 2; experiment: Antiviral activity against HIV 2 subtype B clinical isolate expressing 12T-14Y-19P-40N-41D-61N-62I-96S-99L protease gene sequence from HIV2 infected patient plasma and PBMC obtained before compound treatment measured after 13 months; type: functional, organism-based; settings: Human immunodeficiency virus 2, subtype B\r\n; outline: as §1
[5] = system: Human immunodeficiency virus 2; experiment: Antiviral activity against HIV 2 subtype A clinical isolate expressing 10I-17D-40D-43I-45K/R-46V-54M-64I/V-69K/R-71V/I-90M protease gene sequence from HIV2 infected patient plasma and PBMC obtained at T1 during compound treatment measured after 13 months; type: functional, organism-based; settings: Human immunodeficiency virus 2, subtype A; outline: as §1
[6] = system: Human immunodeficiency virus 2; experiment: Antiviral activity against HIV 2 subtype A clinical isolate expressing 14H-40D-70K-72R/K-91T/S protease gene sequence from HIV2 infected patient plasma and PBMC obtained before compound treatment measured after 13 months; type: functional, organism-based; settings: Human immunodeficiency virus 2, subtype A; outline: as §1
[7] = system: Human immunodeficiency virus 2; experiment: Antiviral activity against HIV 2 subtype B clinical isolate expressing 12Q-14R-17G/D-19P-61N-62I-92A protease gene sequence from HIV2 infected patient plasma and PBMC obtained before compound treatment measured after 13 months; type: functional, organism-based; settings: Human immunodeficiency virus 2, subtype B\r\n; outline: as §1
[8] = system: Human immunodeficiency virus 2; experiment: Antiviral activity against HIV 2 subtype A clinical isolate expressing 54M-65E-71I-74N-90M protease gene sequence from HIV2 infected patient plasma and PBMC obtained at T1 during compound treatment measured after 13 months; type: functional, organism-based; settings: Human immunodeficiency virus 2, subtype A; outline: as §1
[9] = system: Human immunodeficiency virus 2; experiment: Antiviral activity against HIV 2 subtype H expressing 10I-34E-40P-41Y-60H-63N-70T-73G-82F-89L-92E protease gene sequence from HIV2 infected patient plasma and PBMC obtained at T1 during compound treatment measured after 13 months; type: functional, organism-based; settings: Human immunodeficiency virus 2, subtype H; outline: as §1
[10] = system: Human immunodeficiency virus 2; experiment: Antiviral activity against HIV 2 subtype A clinical isolate expressing 10I-17D-40D-43I-46V-66V/A-70R/K protease gene sequence from HIV2 infected patient plasma and PBMC obtained before compound treatment measured after 13 months; type: functional, organism-based; settings: Human immunodeficiency virus 2, subtype A; outline: as §1
[11] = system: Human immunodeficiency virus 2; experiment: Antiviral activity against HIV 2 subtype B clinical isolate expressing 14Y-61N-99L protease gene sequence from HIV2 infected patient plasma and PBMC obtained before compound treatment measured after 13 months; type: functional, organism-based; settings: Human immunodeficiency virus 2, subtype B\r\n; outline: as §1
[12] = system: Human immunodeficiency virus 2; experiment: Antiviral activity against HIV 2 subtype A clinical isolate expressing 10V/I-40D-43I-56V-70K-82F-84V-89V-90M protease gene sequence from HIV2 infected patient plasma and PBMC obtained at T2 during compound treatment measured after 3 months; type: functional, organism-based; settings: Human immunodeficiency virus 2, subtype A; outline: as §1
[13] = Antiviral activity against Human immunodeficiency virus type 1 (BRU ISOLATE) after […]; type: functional; settings: Human immunodeficiency virus 1
[14] = system: Human immunodeficiency virus 2; experiment: Antiviral activity against HIV 2 subtype A clinical isolate expressing 14H-17D-43T-68N/D protease gene sequence from HIV2 infected patient plasma and PBMC obtained before compound treatment measured after 13 months; type: functional, organism-based; settings: Human immunodeficiency virus 2, subtype A; outline: as §1
[15] = system: Human immunodeficiency virus 2; experiment: Antiviral activity against HIV 2 subtype H expressing 10I-40P-41Y-60H-63N-70T-73G-89L-92E protease gene sequence from HIV2 infected patient plasma and PBMC obtained before compound treatment measured after 13 months; type: functional, organism-based; settings: Human immunodeficiency virus 2, subtype H; outline: as §1
[16] = system: Human immunodeficiency virus 2; experiment: Antiviral activity against Human immunodeficiency virus type 2 (ISOLATE ROD) after 13 months; type: functional, organism-based; settings: Human immunodeficiency virus 2, ISOLATE ROD
Outline: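 Reference strain ROD was tested in the ANRS PBMC assay alongside the clinical isolates, and the 50% inhibitory concentration (IC50) was reported.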

[17] = system: Human immunodeficiency virus 2; experiment: Antiviral activity against HIV 2 subtype A clinical isolate expressing 14H-60K/N-65E protease gene sequence from HIV2 infected patient plasma and PBMC obtained before compound treatment measured after 13 months; type: functional, organism-based; settings: Human immunodeficiency virus 2, subtype A; outline: as §1
[18] = system: Human immunodeficiency virus 2; experiment: Antiviral activity against HIV 2 subtype B clinical isolate expressing 14Y-19P-33I-61N-71I-75M-84V-90M protease gene sequence from HIV2 infected patient plasma and PBMC obtained at T1 during compound treatment measured after 13 months; type: functional, organism-based; settings: Human immunodeficiency virus 2, subtype B\r\n; outline: as §1

| SMILES | IC50 [1] [nM] | IC90 [1] [nM] | IC50 [2] [nM] | IC90 [2] [nM] | IC50 [3] [nM] | IC90 [3] [nM] | IC50 [4] [nM] | IC90 [4] [nM] | IC50 [5] [nM] | IC90 [5] [nM] | IC50 [6] [nM] | IC90 [6] [nM] | IC50 [7] [nM] | IC90 [7] [nM] | IC50 [8] [nM] | IC90 [8] [nM] | IC50 [9] [nM] | IC90 [9] [nM] | IC50 [10] [nM] | IC90 [10] [nM] | also measured |
| --- | --- | --- | --- | --- | --- | --- | --- | --- | --- | --- | --- | --- | --- | --- | --- | --- | --- | --- | --- | --- | --- |
| CC(C)CN(C[C@@H](O)[C@H](Cc1ccccc1)NC(=O)O[C@H]1CO[C@H]2OCC[C@H]21)S(=O)(=O)c1ccc(N)cc1 [DARUNAVIR] | 700 | 5100 | 600 | 7300 | 500 | 2400 | 4 | 20 | 800 | 3000 | 4 | 20 | 10 | 50 | 200 | 1400 | 900 | 4700 | 4 | 30 | IC50 [11]: 2 nM; IC90 [11]: 10 nM; IC50 [12]: 1000 nM; IC90 [12]: 8100 nM; IC50 [13]: 4 nM; IC90 [13]: 9 nM; IC50 [14]: 9 nM; IC90 [14]: 30 nM; IC50 [15]: 4 nM; IC90 [15]: 40 nM; IC50 [16]: 5 nM; IC90 [16]: 20 nM; IC50 [17]: 10 nM; IC90 [17]: 30 nM; IC50 [18]: 500 nM; IC90 [18]: 3900 nM |
| CCC[C@@]1(CCc2ccccc2)CC(O)=C([C@H](CC)c2cccc(NS(=O)(=O)c3ccc(C(F)(F)F)cn3)c2)C(=O)O1 [TIPRANAVIR] | 4000 | 12000 | 6700 | 26000 | 2800 | 16000 | 400 | 3000 | 4100 | 23000 | 400 | 4200 | 300 | 2600 | 4700 | 14000 | 7300 | 16000 | 300 | 2700 | IC50 [11]: 400 nM; IC90 [11]: 1700 nM; IC50 [12]: 4800 nM; IC90 [12]: 29000 nM; IC50 [13]: 50 nM; IC90 [13]: 400 nM; IC50 [14]: 300 nM; IC90 [14]: 2200 nM; IC50 [15]: 400 nM; IC90 [15]: 800 nM; IC50 [16]: 400 nM; IC90 [16]: 3500 nM; IC50 [17]: 300 nM; IC90 [17]: 2500 nM; IC50 [18]: 4800 nM; IC90 [18]: 17000 nM |
| Cc1cccc(C)c1OCC(=O)N[C@@H](Cc1ccccc1)[C@@H](O)C[C@H](Cc1ccccc1)NC(=O)[C@H](C(C)C)N1CCCNC1=O [LOPINAVIR] | 100 | 900 | 40 | 400 | 100 | 800 | 30 | 100 | 1700 | 8500 | 20 | 80 | 20 | 200 | 400 | 3300 | 3200 | 8700 | 20 | 200 | IC50 [11]: 40 nM; IC90 [11]: 70 nM; IC50 [12]: 100 nM; IC90 [12]: 1100 nM; IC50 [13]: 30 nM; IC90 [13]: 100 nM; IC50 [14]: 30 nM; IC90 [14]: 80 nM; IC50 [15]: 60 nM; IC90 [15]: 500 nM; IC50 [16]: 20 nM; IC90 [16]: 70 nM; IC50 [17]: 40 nM; IC90 [17]: 200 nM; IC50 [18]: 200 nM; IC90 [18]: 1500 nM |
